# How the values were obtained:
# Assay type in all cases: functional
# Escherichia coli = assay: Antibacterial activity against Escherichia coli isolated from patient with diabetic foot infection after 18 to 24 hrs by broth microdilution method
# Method in brief: (§1)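 Isolates were subcultured on Trypticase soy blood agar and tested by broth microdilution in cation-adjusted Mueller-Hinton broth. In-house trays of twofold drug dilutions were stored at −70°C. Overnight colonies gave a final inoculum of about 5 × 10^5 CFU/ml. Plates were read after 18 to 24 h at 37°C.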
# Enterobacter cloacae = assay: Antibacterial activity against Enterobacter cloacae isolated from patient with diabetic foot infection assessed as percent resistant isolates after 18 to 24 hrs by broth microdilution method
# Method in brief: (§2)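 Aerobes subcultured on Trypticase soy blood agar, then broth microdilution in cation-adjusted Mueller-Hinton broth. Trays prepared in-house with twofold dilutions and stored at −70°C. Overnight colonies suspended to about 5 × 10^5 CFU/ml final. Read after 18 to 24 h at 37°C. QC strains included S. aureus ATCC 29213 and E. coli ATCC 25922.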
# [1] = test system: Staphylococcus epidermidis; assay: Antibacterial activity against Staphylococcus epidermidis isolated from patient with diabetic foot infection assessed as percent resistant isolates after 18 to 24 hrs by broth microdilution method; method in brief: as §2
# Proteus vulgaris = assay: Antibacterial activity against Proteus vulgaris isolated from patient with diabetic foot infection assessed as percent resistant isolates after 18 to 24 hrs by broth microdilution method; method in brief: as §2
# Streptococcus agalactiae = assay: Antibacterial activity against Streptococcus agalactiae isolated from patient with diabetic foot infection assessed as percent resistant isolates after 18 to 24 hrs by broth microdilution method
# Method in brief: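 Streptococci subcultured on Trypticase soy blood agar and tested by broth microdilution in cation-adjusted Mueller-Hinton broth with lysed horse blood. In-house twofold dilution trays stored at −70°C. About 5 × 10^5 CFU/ml final inoculum from overnight colonies. Read after 18 to 24 h at 37°C.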
# Klebsiella pneumoniae [2] = assay: Antibacterial activity against Klebsiella pneumoniae isolated from patient with diabetic foot infection after 18 to 24 hrs by broth microdilution method; method in brief: as §1
# Providencia rettgeri [3] = assay: Antibacterial activity against Proteus rettgeri isolated from patient with diabetic foot infection after 18 to 24 hrs by broth microdilution method; method in brief: as §1
# Proteus mirabilis = assay: Antibacterial activity against Proteus mirabilis isolated from patient with diabetic foot infection assessed as percent resistant isolates after 18 to 24 hrs by broth microdilution method; method in brief: as §2
# [4] = test system: Staphylococcus haemolyticus; assay: Antibacterial activity against Staphylococcus haemolyticus isolated from patient with diabetic foot infection after 18 to 24 hrs by broth microdilution method
# [5] = test system: Corynebacterium urealyticum; assay: Antibacterial activity against Corynebacterium urealyticum isolated from patient with diabetic foot infection after 48 hrs by broth microdilution method
# Method in brief: (§3)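 Isolates were subcultured on Trypticase soy blood agar. Broth microdilution used cation-adjusted Mueller-Hinton broth with lysed horse blood, in-house trays of twofold drug dilutions stored at −70°C. Colonies from overnight growth gave a final inoculum of about 5 × 10^5 CFU/ml. Trays were read after 18 to 24 h at 37°C, up to 48 h for some strains.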
# Staphylococcus aureus [6] = assay: Antibacterial activity against methicillin-sensitive Staphylococcus aureus isolated from patient with diabetic foot infection assessed as percent resistant isolates after 18 to 24 hrs by broth microdilution method
# Method in brief: (§4)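 Isolates grown on Trypticase soy blood agar, then tested by broth microdilution in unsupplemented cation-adjusted Mueller-Hinton broth. In-house trays held serial twofold drug dilutions and were stored at −70°C. Overnight colonies were suspended to a final inoculum near 5 × 10^5 CFU/ml, and trays read after 18–24 h at 37°C. QC strains: S. aureus ATCC 29213, E. coli ATCC 25922.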
# [7] = test system: Corynebacterium amycolatum; assay: Antibacterial activity against Corynebacterium amycolatum isolated from patient with diabetic foot infection after 48 hrs by broth microdilution method; method in brief: as §3
# Providencia rettgeri [8] = assay: Antibacterial activity against Proteus rettgeri isolated from patient with diabetic foot infection assessed as percent resistant isolates after 18 to 24 hrs by broth microdilution method; method in brief: as §2
# Corynebacterium simulans = assay: Antibacterial activity against Corynebacterium simulans isolated from patient with diabetic foot infection after 48 hrs by broth microdilution method; method in brief: as §3
# Staphylococcus aureus [9] = assay: Antibacterial activity against methicillin-resistant Staphylococcus aureus isolated from patient with diabetic foot infection assessed as percent resistant isolates after 18 to 24 hrs by broth microdilution method; method in brief: as §4
# Corynebacterium accolens = assay: Antibacterial activity against Corynebacterium accolens isolated from patient with diabetic foot infection after 48 hrs by broth microdilution method; method in brief: as §3
# Staphylococcus aureus [10] = assay: Antibacterial activity against methicillin-resistant Staphylococcus aureus isolated from patient with diabetic foot infection after 18 to 24 hrs by broth microdilution method; method in brief: as §4
# Staphylococcus aureus [11] = assay: Antibacterial activity against methicillin-sensitive Staphylococcus aureus isolated from patient with diabetic foot infection after 18 to 24 hrs by broth microdilution method
# Method in brief: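 Subcultured on Trypticase soy blood agar, then broth microdilution in cation-adjusted Mueller-Hinton broth. Trays were made in-house with serial twofold drug dilutions and stored at −70°C. Inoculum was colonies from overnight growth, final approximately 5 × 10^5 CFU/ml. MIC was read after 18 to 24 h at 37°C. QC strains: S. aureus ATCC 29213 and E. coli ATCC 25922.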
# [12] = test system: Corynebacterium minutissimum; assay: Antibacterial activity against Corynebacterium minutissimum isolated from patient with diabetic foot infection after 48 hrs by broth microdilution method; method in brief: as §3
# Klebsiella pneumoniae [13] = assay: Antibacterial activity against Klebsiella pneumoniae isolated from patient with diabetic foot infection assessed as percent resistant isolates after 18 to 24 hrs by broth microdilution method; method in brief: as §2
# Klebsiella oxytoca = assay: Antibacterial activity against Klebsiella oxytoca isolated from patient with diabetic foot infection assessed as percent resistant isolates after 18 to 24 hrs by broth microdilution method; method in brief: as §2
# Corynebacterium xerosis = assay: Antibacterial activity against Corynebacterium xerosis isolated from patient with diabetic foot infection after 48 hrs by broth microdilution method; method in brief: as §3
# Pseudomonas aeruginosa = assay: Antibacterial activity against Pseudomonas aeruginosa isolated from patient with diabetic foot infection after 18 to 24 hrs by broth microdilution method; method in brief: as §1
smiles,measurement,setting,value
C[C@@H](O)[C@H]1C(=O)N2C(C(=O)O)=C(S[C@@H]3CN[C@H](C(=O)Nc4cccc(C(=O)O)c4)C3)[C@H](C)[C@H]12 [ERTAPENEM],MIC50,Escherichia coli,≤ 0.015 µg/mL
same,MIC90,Escherichia coli,0.06 µg/mL
same,Activity,Enterobacter cloacae,0%
same,Activity,[1],67%
same,Activity,Proteus vulgaris,0%
same,Activity,Streptococcus agalactiae,0%
same,MIC50,Klebsiella pneumoniae [2],≤ 0.015 µg/mL
same,MIC90,Klebsiella pneumoniae [2],≤ 0.015 µg/mL
same,MIC50,Providencia rettgeri [3],≤ 0.015 µg/mL
same,MIC90,Providencia rettgeri [3],0.25 µg/mL
same,Activity,Proteus mirabilis,0%
same,MIC50,[4],4 µg/mL
same,MIC90,[4],> 32 µg/mL
same,MIC50,[5],1 µg/mL
same,MIC90,[5],32 µg/mL
same,Activity,Staphylococcus aureus [6],0%
same,MIC50,[7],1 µg/mL
same,MIC90,[7],32 µg/mL
same,Activity,Providencia rettgeri [8],0%
same,MIC50,Corynebacterium simulans,0.5 µg/mL
same,MIC90,Corynebacterium simulans,1 µg/mL
same,Activity,Staphylococcus aureus [9],100%
same,MIC50,Corynebacterium accolens,0.5 µg/mL
same,MIC90,Corynebacterium accolens,1 µg/mL
same,MIC50,Staphylococcus aureus [10],2 µg/mL
same,MIC90,Staphylococcus aureus [10],> 32 µg/mL
same,MIC50,Staphylococcus aureus [11],0.125 µg/mL
same,MIC90,Staphylococcus aureus [11],0.25 µg/mL
same,MIC50,[12],1 µg/mL
same,MIC90,[12],32 µg/mL
same,Activity,Klebsiella pneumoniae [13],0%
same,Activity,Klebsiella oxytoca,0%
same,MIC50,Corynebacterium xerosis,0.5 µg/mL
same,MIC90,Corynebacterium xerosis,1 µg/mL
same,MIC50,Pseudomonas aeruginosa,8 µg/mL
same,MIC90,Pseudomonas aeruginosa,32 µg/mL

# From ChEMBL document CHEMBL1153560, “In vitro activities of doripenem and six comparator drugs against 423 aerobic and anaerobic bacterial isolates from infected diabetic foot wounds” (2008)
